In ChEMBL document CHEMBL4219193, “Synthesis, biological evaluation and molecular docking study of 1-amino-2-aroylnaphthalenes against prostate cancer” (Bioorg Med Chem Lett, 2018):
The source made the active and inactive calls.

Assays:
Assay type in all cases: cell-based
[1] = biological target: RAC-alpha serine/threonine-protein kinase (Homo sapiens) (UniProt P31749); assay: Inhibition of AKT1 phosphorylation in human PC3 cells at 14 uM after 12 to 24 hrs by Western blot analysis
Procedure, shortened: (§1)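 Immunoblotting of PC-3 lysates for procaspase 8, procaspase 9 and phosphorylated Akt1, 2 and 3 after treatment at 14 µM, with samples collected at different time points.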

[2] = biological target: RAC-gamma serine/threonine-protein kinase (Homo sapiens) (UniProt Q9Y243); assay: Inhibition of AKT3 phosphorylation in human PC3 cells at 14 uM after 12 to 24 hrs by Western blot analysis; procedure, shortened: as §1
[3] = biological target: RAC-beta serine/threonine-protein kinase (Homo sapiens) (UniProt P31751); assay: Inhibition of AKT2 phosphorylation in human PC3 cells at 14 uM after 12 to 24 hrs by Western blot analysis; procedure, shortened: as §1

Measured: inhibition

Sequence of RAC-gamma serine/threonine-protein kinase (Homo sapiens) (Q9Y243 whole entry): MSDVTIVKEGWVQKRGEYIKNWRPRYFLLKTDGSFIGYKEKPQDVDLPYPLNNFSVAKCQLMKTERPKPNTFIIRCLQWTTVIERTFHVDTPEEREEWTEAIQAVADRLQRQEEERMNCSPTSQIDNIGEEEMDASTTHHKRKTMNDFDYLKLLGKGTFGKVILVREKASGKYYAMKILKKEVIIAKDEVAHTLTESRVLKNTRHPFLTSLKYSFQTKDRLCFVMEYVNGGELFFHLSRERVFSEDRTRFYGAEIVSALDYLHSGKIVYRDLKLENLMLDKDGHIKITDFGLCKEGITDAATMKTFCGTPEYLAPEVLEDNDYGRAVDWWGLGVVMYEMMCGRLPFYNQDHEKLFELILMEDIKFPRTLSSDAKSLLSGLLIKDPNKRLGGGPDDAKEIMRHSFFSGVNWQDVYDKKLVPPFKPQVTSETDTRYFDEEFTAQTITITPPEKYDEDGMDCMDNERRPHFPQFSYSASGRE
Sequence of RAC-beta serine/threonine-protein kinase (Homo sapiens) (P31751 whole entry): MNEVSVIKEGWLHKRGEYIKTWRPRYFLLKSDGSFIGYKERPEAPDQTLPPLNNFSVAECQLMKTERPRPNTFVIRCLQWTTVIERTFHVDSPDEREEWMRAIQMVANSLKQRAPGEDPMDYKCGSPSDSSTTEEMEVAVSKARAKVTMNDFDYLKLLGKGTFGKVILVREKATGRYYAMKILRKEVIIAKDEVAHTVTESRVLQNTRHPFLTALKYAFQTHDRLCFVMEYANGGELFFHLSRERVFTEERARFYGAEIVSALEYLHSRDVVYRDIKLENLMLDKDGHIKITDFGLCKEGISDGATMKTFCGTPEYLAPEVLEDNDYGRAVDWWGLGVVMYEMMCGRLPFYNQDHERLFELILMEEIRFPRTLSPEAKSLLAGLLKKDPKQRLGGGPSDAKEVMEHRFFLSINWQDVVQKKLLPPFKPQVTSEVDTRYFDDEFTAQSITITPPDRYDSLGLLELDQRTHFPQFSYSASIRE
Sequence of RAC-alpha serine/threonine-protein kinase (Homo sapiens) (P31749 whole entry): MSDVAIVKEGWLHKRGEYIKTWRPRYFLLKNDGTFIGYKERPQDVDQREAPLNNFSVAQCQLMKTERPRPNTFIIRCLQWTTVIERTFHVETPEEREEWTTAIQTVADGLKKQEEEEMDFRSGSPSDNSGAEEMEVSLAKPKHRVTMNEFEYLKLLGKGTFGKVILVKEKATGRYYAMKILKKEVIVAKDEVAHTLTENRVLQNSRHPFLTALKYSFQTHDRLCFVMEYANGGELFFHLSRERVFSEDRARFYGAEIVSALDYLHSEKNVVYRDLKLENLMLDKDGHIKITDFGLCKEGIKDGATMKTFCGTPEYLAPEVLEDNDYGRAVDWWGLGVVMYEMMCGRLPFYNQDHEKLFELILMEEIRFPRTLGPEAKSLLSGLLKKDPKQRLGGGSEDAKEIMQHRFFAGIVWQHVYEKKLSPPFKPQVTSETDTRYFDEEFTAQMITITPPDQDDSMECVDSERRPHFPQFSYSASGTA

CSc1c(C(=O)c2ccc(Br)cc2)c(N)c2ccccc2c1C#N
active: [1] | [2] | [3]
